The text below walks through data of ChEMBL document CHEMBL1126298, “New triazine derivatives as potent modulators of multidrug resistance” (1992).

Assay [1] relates to DC3F/AD. The assay can be described thus: Increase in adriamycin uptake in modulator-treated cells relative to untreated cells at a concentration of 10 uM. It is filed as functional, Cricetulus griseus. The procedure, abridged: (§1)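 DC-3F/AD or KB-A1 cells (5 × 10⁶/mL) were incubated at 37 °C for 5 h with 50 μM adriamycin plus modulator (2.5–10 μM range). ADR fluorescence of 10 000 cells was read by flow cytometry at 4 °C with 488 nm argon-laser excitation. The value is the increase in mean fluorescence of treated cells over untreated cells.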

The test system of assay [2] is DC3F/AD. The assay can be described thus: Increase in adriamycin uptake in modulator-treated cells relative to untreated cells at a concentration of 5 uM. Type of assay: functional, Cricetulus griseus. The method, boiled down:
as §1

Assay [3] concerns DC3F/AD. Kind of assay: In vitro activity in DC-3F/AD cell line Ratio of IC50(actinomycin D alone) / IC50(actinomycin D + modulator) at a concentration of 10 uM.
Assay [4] concerns DC3F/AD. The assay can be described thus: Percent of cell viability remaining after incubating the cells with the modulator alone a concentration of 5 uM. It is filed as functional, Cricetulus griseus. The procedure, abridged:
(§2)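 Cells were grown with modulator alone for 4 days under the same conditions as the chemosensitivity assay, and read by MTT. Viability = (absorbance with modulator/absorbance of control cells) × 100. "tox" marks viability below 25%.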

Assay [5] deals with DC3F/AD. Kind of assay: In vitro activity in DC-3F/AD cell line(Ratio of IC50(actinomycin D alone) / IC50(actinomycin D + modulator) at a concentration of 5 uM.
The test system of assay [6] is DC3F/AD. Kind of assay: Percent of cell viability remaining after incubating with a 10 uM concentration. Type of assay: functional, Cricetulus griseus. The procedure, abridged: as §2
For assay [7], the system named is KB. Kind of assay: Increase in adriamycin uptake in modulator-treated cells relative to untreated KB-A1 cells at a concentration of 5 uM. Type of assay: functional, Homo sapiens. The method, boiled down:
as §1

The test system of assay [8] is KB. Kind of assay: In vitro activity in KB-A1 cell line activity expressed as fold reversion (Ratio of IC50(adriamycin alone) / IC50(adriamycin + modulator) at a concentration of 5 uM. Type of assay: functional, Homo sapiens. The procedure, abridged: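 Human epidermoid KB-A1 cells (Pgp-overexpressing) were grown in RPMI 1640 with 10% FCS and 10 mM HEPES (pH 7.4). They were exposed for 4 days to adriamycin (nine graded concentrations, in triplicate) with or without 5 μM modulator. IC50 was read by the MTT assay. Fold reversion = IC50(ADR alone)/IC50(ADR + modulator).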

Some results are limits rather than exact numbers.

On to `C=CCNc1nc(NCC=C)nc(N2CCC(N(C)CC(c3ccccc3)c3ccccc3)CC2)n1`, for which the values for the Increase in assay [1] and in assay [2] were 27.9 and 20.6, respectively. The Fold reversion in assay [3] was determined as 1418; in assay [5] it was 354. Moreover, the Viability in assay [4] is given as 88%; in assay [6], 85%.

For the compound `C=CCNc1nc(NCC=C)nc(N2CCN(CCCC(c3ccc(F)cc3)c3ccc(F)cc3)CC2)n1`, the Fold reversion in assay [3] was <25; in assay [5], 171. This compound came in with a Viability in assay [4] of 50%.

Regarding `C=CCNc1nc(NCC=C)nc(NCC(O)CN2CCC(NCC3c4ccccc4CCc4ccccc43)CC2)n1` (stereo not drawn), the Increase in assay [1] is reported as 12.6; in assay [2], 10.5; in assay [7] it was 5.5. This compound gave a Viability in assay [4] of 98%. In addition, the Fold reversion in assay [5] is recorded as 1; in assay [8], <25.

In the case of `C=CCNc1nc(NCC=C)nc(N2CCN(CCC(c3ccccc3)c3ccccc3)CC2)n1`, the Increase in assay [1] came to 1.2; in assay [2] it was 0. For the same compound, the figures for the Fold reversion in assay [3] and in assay [5] were 598 and 42, respectively. Further, the results for the Viability in assay [4] and in assay [6] were 72% and 64%, respectively.

Consider `C=CCNc1nc(NCC=C)nc(N2CCC(NCC3c4ccccc4CS(=O)(=O)c4ccccc43)CC2)n1` (stereo not drawn), for which the Fold reversion in assay [3] was found to be 2536; in assay [5], 27. Besides, the Viability came out at 90% in assay [4] and 94% in assay [6].

With `C=CCNc1cc(N2CCC(NCC(c3ccccc3)c3ccccc3)CC2)nc(NCC=C)n1`, the Increase in assay [1] turned out to be 16.3; in assay [2], 15.1. In addition, the Fold reversion in assay [3] is recorded as <25; in assay [5] it was 472. In assay [4], this compound registered a Viability of 67%.

In the case of `C=CCNc1nc(NCC=C)nc(N2CCC(NC(c3ccc(F)cc3)c3ccc(F)cc3)CC2)n1`, the Increase in assay [1] came out at 25.1; in assay [2] it was 16. The Fold reversion in assay [3] came to 1212; in assay [5], 388. For the same compound, the Viability in assay [4] stood at 76%; in assay [6], 56%.

Regarding `C=CCNc1nc(NCC=C)nc(N2CCC(NCC(c3ccccc3)(c3ccccc3)c3ccccc3)CC2)n1`, the Fold reversion in assay [3] is <25; in assay [5], 57. Further, the Viability in assay [4] came to 59%.

In the case of `C/C=C/CNc1nc(NC/C=C/C)nc(N2CCC(NC(c3ccc(F)cc3)c3ccc(F)cc3)CC2)n1.Cl.Cl`, the Fold reversion in assay [3] is 339; in assay [5], 146. For the same compound, the Viability stood at 82% in assay [4] and 43% in assay [6].

Regarding `C=CCNc1cc(N2CCC(NC(c3ccc(F)cc3)c3ccc(F)cc3)CC2)nc(NCC=C)n1.Cl.Cl`, the Fold reversion in assay [3] is recorded as <25; in assay [5], 1174. In assay [4], this compound registered a Viability of 49%.

As to `C=CCNc1nc(NCCC)nc(N2CCC(NC(c3ccc(F)cc3)c3ccc(F)cc3)CC2)n1.Cl.Cl`, the Increase was determined as 25.5 in assay [1] and 19.8 in assay [2]. Moreover, the Fold reversion in assay [3] is recorded as 2220. This compound also yielded a Viability in assay [6] of 47%.

`C=CCNc1nc(NCC=C)nc(N2CCC(SCCC(c3ccccc3)c3ccccc3)CC2)n1`: the Increase in assay [1] stood at 19.7; in assay [2], 8. The Fold reversion in assay [3] was found to be 248; in assay [5] it was 41. For the same compound, the Viability in assay [4] was 85%; in assay [6], 79%.

Regarding `C=CCNc1nc(NCC=C)nc(N2CCC(NC(c3ccccc3)c3ccc(F)cc3)CC2)n1.Cl` (stereo not drawn), the figures for the Increase in assay [1] and in assay [2] were 19.4 and 10.5, respectively. Further, the Fold reversion in assay [3] is recorded as 1796; in assay [5] it was 732. Besides, the Viability in assay [4] is listed as 72%; in assay [6], 54%.

For `C=CCNc1nc(NCC=C)nc(N2CCC(OC(c3ccc(F)cc3)c3ccc(F)cc3)CC2)n1.Cl`, the figures for the Increase in assay [1] and in assay [2] were 16.1 and 11.4, respectively. The Fold reversion in assay [3] is on record as 969; in assay [5] it was 290. Further, the results for the Viability in assay [4] and in assay [6] were 70% and 56%, respectively.

Consider `C=CCNc1nc(NCCC)nc(N2CCC(NCCC(c3ccccc3)c3ccccc3)CC2)n1`, for which the Increase was 27.2 in assay [1] and 17.9 in assay [2]. In addition, the Fold reversion in assay [3] and in assay [5] was <25 in each case.

In turn, `C=CCNc1nc(NCC=C)nc(N2CCC(SC(c3ccccc3)c3ccccc3)CC2)n1` registered an Increase in assay [1] of 28.3. Moreover, the figures for the Fold reversion in assay [3] and in assay [5] were 1202 and 380, respectively. The Viability in assay [4] is 90%; in assay [6], 76%.

Regarding `C=CCNc1nc(NCC=C)nc(N2CCN(C(c3ccc(Cl)cc3)c3ccc(Cl)cc3)CC2)n1.CS(=O)(=O)O`, the Fold reversion in assay [3] is 99; in assay [5], 42. Besides, the Viability in assay [4] worked out at 81%; in assay [6], 67%.

As to `C=CCNc1nc(NCC=C)nc(NCC(O)CN2CCC(NC3c4ccccc4CCc4ccccc43)CC2)n1` (stereo not drawn), the Increase is listed as 12.9 in assay [1], 10.4 in assay [2] and 13 in assay [7]. Moreover, the Viability in assay [4] is on record as 77%. Further, the Fold reversion is recorded as 2 in assay [5] and <25 in assay [8].

On to `C=CCNc1nc(NCC=C)nc(N2CCC(N(CC=C)C(c3ccc(F)cc3)c3ccc(F)cc3)CC2)n1`, for which the Increase in assay [1] was 33.9; in assay [2] it was 22.1. Further, the Fold reversion in assay [3] came to 627. Moreover, the Viability in assay [6] is given as 49%.

Turning to `C=CCNc1nc(NCC=C)nc(NCCN2CCC(NCC3c4ccccc4CCc4ccccc43)CC2)n1`, the Increase in assay [1] is 12.4; in assay [2] it was 13.7; in assay [7], 20.9. Moreover, the Fold reversion in assay [3] was <25; in assay [5] it was 120; in assay [8], <25. The same compound gave a Viability in assay [4] of 41%.

With `C=CCNc1nc(NCC=C)nc(N2CCN(NC(=O)C3c4ccccc4CCc4ccccc43)CC2)n1`, the Increase in assay [1] came to 24.8; in assay [2], 9.5. The values for the Fold reversion in assay [3] and in assay [5] were 2174 and 138, respectively. Besides, the Viability is on record as 86% in assay [4] and 67% in assay [6].

Consider `C=CCNc1nc(NCC=C)nc(N2CCC(NCC(c3ccccc3)c3ccccc3)CC2)n1`, for which the results for the Increase in assay [1] and in assay [2] were 34.7 and 31.3, respectively. For the same compound, the values for the Fold reversion in assay [3] and in assay [5] were 1540 and 753, respectively. In addition, the values for the Viability in assay [4] and in assay [6] were 90% and 77%, respectively.

Turning to `C=CCNc1nc(NCC=C)nc(N2CCC(N(CC)C(c3ccc(F)cc3)c3ccc(F)cc3)CC2)n1`, the Increase in assay [1] is given as 44.7; in assay [2] it was 42.7. Besides, the Fold reversion in assay [3] is reported as 1838; in assay [5], 1008. In addition, the Viability turned out to be 75% in assay [4] and 53% in assay [6].

For `C=CCNc1nc(NCC=C)nc(NCCN2CCC(NC3c4ccccc4CCc4ccccc43)CC2)n1`, the Increase in assay [1] turned out to be 18.3; in assay [2], 10.4; in assay [7], 14.5. Further, the Fold reversion in assay [3] is recorded as <25; in assay [5], 64; in assay [8] it was <25. The Viability in assay [4] was 38%.

For `C=CCNc1nc(NCC=C)nc(NN2CCN(C(c3ccc(F)cc3)c3ccc(F)cc3)CC2)n1`, the Increase is reported as 20.7 in assay [1] and 18.3 in assay [2]. Besides, the Fold reversion in assay [3] was 5344; in assay [5], 1932. Also, the figures for the Viability in assay [4] and in assay [6] were 82% and 78%, respectively.

Take `C=CCNc1nc(NCC=C)nc(N2CCC(NCC(c3c(C)cccc3C)c3c(C)cccc3C)CC2)n1`: the Increase was found to be 35.5 in assay [1] and 28.9 in assay [2]. The figures for the Fold reversion in assay [3] and in assay [5] were 374 and 93, respectively. For the same compound, the Viability in assay [4] came to 100%; in assay [6] it was 84%.

On to `C=CCNc1nc(NCC=C)nc(N2CCC(NCC34CCC(c5ccccc53)c3ccccc34)CC2)n1`, for which the Increase in assay [1] is 30.7; in assay [2], 20.2; in assay [7] it was 22.2. Also, the figures for the Fold reversion in assay [3], in assay [5] and in assay [8] were 422, 96 and <25, respectively. Besides, the values for the Viability in assay [4] and in assay [6] were 90% and 87%, respectively.

Turning to `C=CCNc1nc(NCC=C)nc(N2CCC(NCCC(c3ccccc3)c3ccccc3)CC2)n1`, the results for the Increase in assay [1] and in assay [2] were 29.8 and 21.5, respectively. The Fold reversion in assay [3] was <25; in assay [5], 220. Moreover, in assay [4], the Viability is reported as 50%.
